Test results published in ChEMBL document CHEMBL4732112, “Synthesis and in vitro evaluation of novel spiroketopyrazoles as acetyl-CoA carboxylase inhibitors and potential antitumor agents” (Eur J Med Chem, 2021).
Activity calls are given as the source filed them. No cut-off for these calls is given here.

Assays:
[1] = test system: MDA-MB-231; test: Antiproliferative activity against human MDA-MB-231 cells assessed as cell growth inhibition at 10 uM after 72 hrs by MTT assay relative to control; assay type: functional; details: read-out: GI
Procedure, shortened: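 Cells were DMEM/10% FBS cultures at 37 °C, 5% CO2, seeded at 3×10^3 per well and exposed for 72 h after 24 h attachment. Read-out was MTT with formazan in DMSO and absorbance at 550 nm, expressed as inhibition rate versus control.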

[2] = test system: HepG2; test: Antiproliferative activity against human HepG2 cells assessed as cell growth inhibition after 72 hrs by MTT assay; assay type: functional, cell-based; details: HepG2, 72 h
Procedure, shortened: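 HepG2, A549 or MDA-MB-231 cells grown in DMEM with 10% FBS and penicillin/streptomycin at 37 °C, 5% CO2. Seeded at 3×10^3 per well, left 24 h, then exposed to a range of concentrations for 72 h. MTT added for 4 h, formazan dissolved in DMSO, absorbance read at 550 nm. Mean ± SD, n=3.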

[3] = Cytotoxicity against HUVEC assessed as cell viability at 100 uM after 72 hrs by MTT assay relative to control; assay type: cell-based; details: human, HUVEC cells, read-out: Activity
Procedure, shortened: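 HUVEC kept in RPMI 1640 with 10% FBS at 37 °C, 5% CO2. Seeded at 3×10^3 per well and treated at 100 µM for 72 h after 24 h attachment. Viability by MTT with absorbance at 550 nm, as percent of control. Mean ± SD, n=3.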

[4] = target: Acetyl-CoA carboxylase 1 (Homo sapiens, UniProt Q13085); test: Inhibition of ACC1 in human HepG2 cells assessed as reduction in intracellular malonyl-CoA level measured after 48 hrs by ELISA; assay type: cell-based; details: dose 1-10 µM
Procedure, shortened: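 HepG2 cells plated and exposed to the compound at several concentrations for 48 h. Cells washed with PBS, lysed in 1% Triton X-100 and spun 12000 rpm, 4 °C, 15 min. Malonyl-CoA measured by ELISA kit and triglyceride by GPO-POP kit, each normalised to BCA protein. Reported relative to control, mean ± SD, n=3.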

[5] = test system: HepG2; test: Antiproliferative activity against human HepG2 cells assessed as cell viability at 0.5 uM measured after 5 days by MTT assay relative to control; assay type: functional; details: HepG2, 120 h, time 5 day, read-out: Activity
Procedure, shortened: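 HepG2 treated with 0.5 μM plus 0, 10 or 25 μM palmitate for 1, 3 and 5 days. Palmitate was complexed with 5% fatty-acid-free BSA from a 5 mM solution, then diluted in serum-free DMEM to final concentration. Viability (% control) by MTT. Mean ± SD, n=3.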

[6] = test system: HepG2; test: Cell cycle arrest in human HepG2 cells assessed as accumulation at S phase at 10 uM measured after 48 hrs by propidium iodide staining based flow cytometry (reference value: 30.18%); assay type: functional
[7] = test system: HepG2; test: Cell cycle arrest in human HepG2 cells assessed as accumulation at G2/M phase at 10 uM measured after 48 hrs by propidium iodide staining based flow cytometry (reference value: 13.58%); assay type: functional
[8] = test system: HepG2; test: Cell cycle arrest in human HepG2 cells assessed as reduction in cyclin D1 expression measured after 48 hrs by Western blot analysis; assay type: functional, cell-based; details: dose 1-10 µM
Procedure, shortened: (§1)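 HepG2 cells treated for 48 h and lysed. Lysates cleared at 12000 rpm for 15 min and protein measured by BCA. Run on SDS-PAGE, transferred to PVDF, blocked in 5% BSA, primary antibody at 4 °C overnight, then DyLight 800 secondary. Infrared imaging and densitometry against β-actin. Mean ± SD, n=3.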

[9] = test system: HepG2; test: Cell cycle arrest in human HepG2 cells assessed as reduction in CDK4 expression measured after 48 hrs by Western blot analysis; assay type: functional, cell-based; details: dose 1-10 µM; procedure, shortened: as §1
[10] = test system: HepG2; test: Cell cycle arrest in human HepG2 cells assessed as reduction in CDK4 expression at 10 uM measured after 48 hrs by Western blot analysis relative to control; assay type: functional; set-up: scale not given: the % may be the effect or the level left; procedure, shortened: as §1
[11] = test system: HepG2; test: Induction of apoptosis in human HepG2 cells assessed as chromatin shrinkage at 1 to 10 uM measured after 48 hrs by Hoechst 33258 staining based fluorescence microscopic analysis; assay type: functional, cell-based; details: dose 1-10 µM
Procedure, shortened: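 HepG2 cells exposed to varying concentrations for 48 h in 6-well plates. Stained with Hoechst 33258 in the dark for 20 min, then nuclear morphology inspected by fluorescence microscopy.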

[12] = test system: HepG2; test: Induction of apoptosis in human HepG2 cells assessed as increase in late apoptotic cells measured after 48 hrs by Annexin V-FITC/propidium iodide staining based flow cytometry; assay type: functional, cell-based; details: dose 1-10 µM
Procedure, shortened: (§2)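 HepG2 cells incubated with the stated concentrations for 48 h, harvested, and stained with Annexin V-FITC and propidium iodide protected from light. Viable, early apoptotic, late apoptotic and necrotic fractions quantified by flow cytometry. Mean ± SD, n=3.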

[13] = test system: HepG2; test: Induction of apoptosis in human HepG2 cells assessed as viable cells at 1 uM measured after 48 hrs by Annexin V-FITC/propidium iodide staining based flow cytometry (reference value: 95.6%); assay type: functional; details: read-out: Activity; procedure, shortened: as §2
[14] = test system: HepG2; test: Induction of apoptosis in human HepG2 cells assessed as late apoptotic cells at 1 uM measured after 48 hrs by Annexin V-FITC/propidium iodide staining based flow cytometry (reference value: 0.19%); assay type: functional; procedure, shortened: as §2
[15] = test system: HepG2; test: Induction of apoptosis in human HepG2 cells assessed as viable cells at 5 uM measured after 48 hrs by Annexin V-FITC/propidium iodide staining based flow cytometry (reference value: 95.6%); assay type: functional; details: read-out: Activity
[16] = test system: HepG2; test: Induction of apoptosis in human HepG2 cells assessed as necrotic cells at 5 uM measured after 48 hrs by Annexin V-FITC/propidium iodide staining based flow cytometry (reference value: 0.22%); assay type: functional; procedure, shortened: as §2
[17] = test system: HepG2; test: Induction of apoptosis in human HepG2 cells assessed as late apoptotic cells at 10 uM measured after 48 hrs by Annexin V-FITC/propidium iodide staining based flow cytometry (reference value: 0.19%); assay type: functional; procedure, shortened: as §2
[18] = test system: HepG2; test: Induction of apoptosis in human HepG2 cells assessed as necrotic cells at 10 uM measured after 48 hrs by Annexin V-FITC/propidium iodide staining based flow cytometry (reference value: 0.22%); assay type: functional; procedure, shortened: as §2
[19] = test system: HepG2; test: Induction of apoptosis in human HepG2 cells assessed as increase in PARP cleavage at 1 to 10 uM measured after 48 hrs by Western blot analysis; assay type: functional, cell-based; details: dose 1-10 µM
Procedure, shortened: (§3)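 Western blots for Bcl-2, Bax, cleaved caspase-3 and cleaved PARP in HepG2 cells after 48 h treatment (1, 5, 10 μM for PARP). Lysates cleared, protein quantified by BCA, run on SDS-PAGE to PVDF, blocked in 5% BSA, primary overnight at 4 °C, DyLight 800 secondary. Infrared scanning and densitometry normalized to β-actin. Mean ± SD, n=3.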

[20] = test system: HepG2; test: Induction of apoptosis in human HepG2 cells assessed as increase in caspase-3 activation at 1 to 10 uM measured after 48 hrs by Western blot analysis; assay type: functional, cell-based; details: dose 1-10 µM; procedure, shortened: as §3
[21] = test system: HepG2; test: Antiproliferative activity against human HepG2 cells assessed as reduction in cell viability measured after 72 hrs in presence of doxorubicin by MTT assay; assay type: functional, cell-based; details: dose 0.0875-1.4 µM
[22] = test system: HepG2; test: Antiproliferative activity against human HepG2 cells assessed as combination index at 0.7 uM measured after 72 hrs in presence of 1.4 uM doxorubicin by MTT assay; assay type: functional
[23] = test system: HepG2; test: Antiproliferative activity against human HepG2 cells assessed as combination index at 0.35 uM measured after 72 hrs in presence of 0.7 uM doxorubicin by MTT assay; assay type: functional

IC50 [2]: 380 nM | inhibition [4]: Dose-dependent effect
SMILES: CC(C)(C)n1cc2c(n1)C(=O)CC1(CCN(C(=O)c3cc(-c4ccncc4)nc4ccccc34)CC1)O2
inhibition of growth at 10 µM [1]: 72.2% | viability at 72 h, 100 µM [3]: 95.2% | viability at 0.5 µM [5]: 33.1% | Activity [6]: 6.48% | Activity [7]: 4.9% | Activity [8]: Dose-dependent effect | Activity [9]: Dose-dependent effect | Activity [10]: 60.76% | Activity [11]: Active | Activity [12]: Dose-dependent effect | viability at 1 µM [13]: 72.1% | Activity [14]: 12.7% | viability at 5 µM [15]: 44.8% | Activity [16]: 3.72% | Activity [17]: 45.5% | Activity [18]: 0.64% | Activity [19]: Active | Activity [20]: Active | Activity [21]: Dose-dependent effect | CI [22]: 0.599 | CI [23]: 0.816
